Values after ≈ are worked out from the molar mass of the structure shown. Active and inactive are the calls of the source. The calls are words filed in the database; no cut-off is given here.

The text below walks through data of ChEMBL document CHEMBL1157456, “Unsymmetric aryl-alkyl disulfide growth inhibitors of methicillin-resistant Staphylococcus aureus and Bacillus anthracis” (Bioorg Med Chem, 2008).

The test system of assay [1] is Staphylococcus aureus. Put plainly: Antibacterial activity against Staphylococcus aureus ATCC 25923 assessed as inhibition zone diameter at 20 ug after 24 hrs by Kirby-Bauer test. Type of assay: functional. The settings on record: ATCC 25923, 24 h, read-out: IZ. An outline of the steps:
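Kirby-Bauer on TSA: a 0.5 McFarland saline suspension was spread as a lawn. 6 mm wells were bored and given 20 µL of 1 mg/mL compound in DMSO (20 ug). Plates ran 24 h at 37 °C. Inhibition zone diameter was averaged over 3 trials.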

Assay [2] deals with Staphylococcus aureus. Put plainly: Antibacterial activity against methicillin-resistant Staphylococcus aureus ATCC 43300 after 24 hrs by serial dilution method. The class given is functional. The settings on record: ATCC 43300, 24 h.
In assay [3] the test system is Staphylococcus aureus. Nature of the assay: Antibacterial activity against Staphylococcus aureus ATCC 25923 after 24 hrs by serial dilution method. Type of assay: functional. To be noted: for MIC: ATCC 25923, 24 h.
Assay [4] has as its system Bacillus anthracis. Put plainly: Antibacterial activity against Bacillus anthracis after 24 hrs by serial dilution method. The class given is functional.
Assay [5] concerns Escherichia coli. Nature of the assay: Antibacterial activity against Escherichia coli K12 ATCC 23590 after 24 hrs by serial dilution method. The class given is functional. To be noted: K12, 24 h.
The subject of assay [6] is Escherichia coli. Put plainly: Inhibition of purified Escherichia coli FabH at 5 uM by trichloroacetic acid precipitation assay relative to control. An outline of the steps: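 ecFabH (100 nM monomer) was preincubated 15 min at room temperature with 5 µM disulfide in 50 mM sodium phosphate pH 7.4. Radiolabeled 3-ketoacyl-ACP was formed from [1-14C]acetyl-CoA (40 µM) and malonyl-ACP (10 µM), the latter from a coupled S. glaucescens FabD/ACP system. Product was collected by TCA precipitation. Activity was expressed as % decrease versus a no-compound control, in duplicate.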

Assay [7] deals with Bacillus anthracis. Nature of the assay: Antibacterial activity against Bacillus anthracis assessed as inhibition zone diameter at 20 ug after 24 hrs by Kirby-Bauer test. The settings on record: read-out: IZ. Type of assay: functional.
Assay [8] in a line: Inhibition of Escherichia coli FabH.
In assay [9] the test system is Escherichia coli. Put plainly: Inhibition of purified Escherichia coli FabH at 1 uM by trichloroacetic acid precipitation assay relative to control. An outline of the steps:
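Purified ecFabH (100 nM monomer) was preincubated 15 min at room temperature with 1 µM compound in 50 mM sodium phosphate pH 7.4, without CoA. It was then added to [1-14C]acetyl-CoA (40 µM) and malonyl-ACP (10 µM), made with S. glaucescens FabD/ACP. 3-Ketoacyl-ACP was measured by TCA precipitation, as % inhibition versus a no-inhibitor control, in duplicate.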

In assay [10] the target is T1, Mycobacterial beta-ketoacyl-[acyl-carrier-protein] synthase III (Mycobacterium tuberculosis) (UniProt P9WNG3).
T1 sequence (whole entry): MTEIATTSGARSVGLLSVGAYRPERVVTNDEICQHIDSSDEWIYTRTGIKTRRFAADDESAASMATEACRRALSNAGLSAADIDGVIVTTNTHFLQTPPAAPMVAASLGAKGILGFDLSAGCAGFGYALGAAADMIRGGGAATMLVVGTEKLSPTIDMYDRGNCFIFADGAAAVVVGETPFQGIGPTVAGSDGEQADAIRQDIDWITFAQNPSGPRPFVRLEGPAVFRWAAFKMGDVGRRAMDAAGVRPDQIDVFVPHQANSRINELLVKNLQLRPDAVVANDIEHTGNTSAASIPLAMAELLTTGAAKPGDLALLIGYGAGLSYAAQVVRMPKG
Nature of the assay: Inhibition of Mycobacterium tuberculosis FabH.

For the molecule `CSSc1ccccc1CO`, the zone of inhibition at 20 µg/disc with Staphylococcus aureus [1] turned out to be 14 mm.

In the case of `CC(C)SSc1cccc([N+](=O)[O-])c1`, the results for the minimal inhibitory concentration (MIC) in the assay with Staphylococcus aureus [2], against Staphylococcus aureus [3] and against Bacillus anthracis [4] were 16 µg/mL (≈ 69.8 µM), less than 0.125 µg/mL and 1 µg/mL (≈ 4.36 µM), respectively.

Take `CCC(C)SSc1ccc([N+](=O)[O-])cc1` (configuration not stated): the MIC in the assay on Staphylococcus aureus [2] was determined as 1 µg/mL (≈ 4.11 µM); with Escherichia coli [5], 128 µg/mL (≈ 526 µM); with Staphylococcus aureus [3], 0.8 µg/mL (≈ 3.29 µM); in the assay with Bacillus anthracis [4], 0.5 µg/mL (≈ 2.05 µM). Besides, the inhibition with Escherichia coli [6] came to 96%.

As to `CCSSc1ccccc1[N+](=O)[O-]`, the values for the MIC in the assay with Staphylococcus aureus [2], in the assay on Staphylococcus aureus [3] and in the assay on Bacillus anthracis [4] were 32 µg/mL (≈ 149 µM), 16 µg/mL (≈ 74.3 µM) and 16 µg/mL (≈ 74.3 µM), respectively. Moreover, the zone of inhibition at 20 µg/disc in the assay with Staphylococcus aureus [1] came to 40 mm; in the assay on Bacillus anthracis [7], 35 mm.

In assay [8], `CSSCCNC(=O)CCNC(=O)[C@@H](O)C(C)(C)COP(=O)(O)OP(=O)(O)OC[C@H]1O[C@@H](n2cnc3c(N)ncnc32)[C@H](O)[C@@H]1OP(=O)(O)O` returned an IC50 of 57 µM.

`CC(C)SSc1ccccc1[N+](=O)[O-]`: the MIC in the assay on Staphylococcus aureus [2] came to 32 µg/mL (≈ 140 µM); against Staphylococcus aureus [3], 16 µg/mL (≈ 69.8 µM); with Bacillus anthracis [4], 32 µg/mL (≈ 140 µM). Also, the zone of inhibition at 20 µg/disc was 31 mm with Staphylococcus aureus [1] and 27 mm with Bacillus anthracis [7].

Consider `CSSCCc1ccc([N+](=O)[O-])cc1`, for which the outcome in the assay on Staphylococcus aureus [3] was Active. Also, 64 µg/mL (≈ 279 µM) was the least that counted as inhibitory in the assay on Bacillus anthracis [4] (MIC).

Consider `CCCCSSc1ccc([N+](=O)[O-])cc1`, for which the MIC came out at 32 µg/mL (≈ 131 µM) against Staphylococcus aureus [2], 96 µg/mL (≈ 394 µM) in the assay on Escherichia coli [5], 1 µg/mL (≈ 4.11 µM) in the assay with Staphylococcus aureus [3] and 1 µg/mL (≈ 4.11 µM) against Bacillus anthracis [4]. In addition, in the assay with Escherichia coli [6], the inhibition is 93%.

`CC(C)SSc1ccc([N+](=O)[O-])cc1`: the MIC against Staphylococcus aureus [2] is less than 0.125 µg/mL; in the assay with Escherichia coli [5], 96 µg/mL (≈ 419 µM); with Staphylococcus aureus [3], less than 0.125 µg/mL; in the assay with Bacillus anthracis [4] it was 0.125 µg/mL (≈ 0.545 µM). This molecule registered an inhibition in the assay on Escherichia coli [6] of 98.5%.

As to `CCSSc1ccc([N+](=O)[O-])cc1`, the minimal inhibitory concentration (MIC) came to 16 µg/mL (≈ 74.3 µM) against Staphylococcus aureus [2], 16 µg/mL (≈ 74.3 µM) in the assay with Escherichia coli [5], 1 µg/mL (≈ 4.64 µM) in the assay on Staphylococcus aureus [3] and 0.25 µg/mL (≈ 1.16 µM) with Bacillus anthracis [4]. Further, in the assay on Escherichia coli [6], the inhibition worked out at 98%.

On to `CO[C@H]1C(=O)N(SC)[C@H]1c1ccccc1Cl`, for which the inhibition with Escherichia coli [9] amounted to 89%.

`CCCCCCCCCCOC(=O)SSCCO`: the outcome in assay [10] was Active.

Consider `CSSc1ccccn1`, for which the zone of inhibition at 20 µg/disc in the assay on Staphylococcus aureus [1] came to 23 mm.

`CSSc1ccc(F)c(F)c1`: the zone of inhibition at 20 µg/disc with Staphylococcus aureus [1] came out at 11 mm.

Regarding `CCCSSc1ccc([N+](=O)[O-])cc1`, the MIC in the assay on Staphylococcus aureus [2] amounted to 16 µg/mL (≈ 69.8 µM); in the assay with Escherichia coli [5], 64 µg/mL (≈ 279 µM); against Staphylococcus aureus [3] it was 16 µg/mL (≈ 69.8 µM); against Bacillus anthracis [4] it was 1 µg/mL (≈ 4.36 µM). The same molecule returned an inhibition in the assay on Escherichia coli [6] of 91%. Besides, in the assay on Staphylococcus aureus [1], the zone of inhibition at 20 µg/disc is 43 mm.

Consider `CCC(C)SSc1cccc([N+](=O)[O-])c1` (configuration not stated), for which the minimal inhibitory concentration (MIC) in the assay with Staphylococcus aureus [2] worked out at 32 µg/mL (≈ 131 µM); against Staphylococcus aureus [3] it was 8 µg/mL (≈ 32.9 µM); in the assay with Bacillus anthracis [4] it was 8 µg/mL (≈ 32.9 µM). Besides, the zone of inhibition at 20 µg/disc in the assay with Staphylococcus aureus [1] is 45 mm; in the assay with Bacillus anthracis [7] it was 41 mm.

`CSSc1ccc(N)cc1`: the zone of inhibition at 20 µg/disc in the assay on Staphylococcus aureus [1] is 0 mm.

In the assay with Staphylococcus aureus [3], `CN[C@H](CC(C)C)C(=O)N[C@H]1C(=O)N[C@@H](CC(N)=O)C(=O)N[C@H]2C(=O)N[C@H]3C(=O)N[C@H](C(=O)N[C@H](C(=O)O)c4cc(O)cc(O)c4-c4cc3ccc4O)[C@H](O)c3ccc(c(Cl)c3)Oc3cc2cc(c3O[C@@H]2O[C@H](CO)[C@@H](O)[C@H](O)[C@H]2O[C@H]2C[C@](C)(N)[C@H](O)[C@H](C)O2)Oc2ccc(cc2Cl)[C@H]1O` [VANCOMYCIN] yielded an MIC of 0.25 µg/mL (≈ 0.173 µM). For the same molecule, in the assay on Staphylococcus aureus [1], the zone of inhibition at 20 µg/disc came to 27 mm.

For `CCSSc1cccc([N+](=O)[O-])c1`, the MIC came out at 64 µg/mL (≈ 297 µM) against Staphylococcus aureus [2], 8 µg/mL (≈ 37.2 µM) against Staphylococcus aureus [3] and 8 µg/mL (≈ 37.2 µM) against Bacillus anthracis [4]. Further, the zone of inhibition at 20 µg/disc with Staphylococcus aureus [1] was 45 mm; in the assay on Bacillus anthracis [7] it was 40 mm.

As for `CSSc1ccccc1[N+](=O)[O-]`, the MIC turned out to be 32 µg/mL (≈ 159 µM) in the assay on Staphylococcus aureus [2], 16 µg/mL (≈ 79.5 µM) against Staphylococcus aureus [3] and 16 µg/mL (≈ 79.5 µM) with Bacillus anthracis [4]. Further, the zone of inhibition at 20 µg/disc stood at 37 mm with Staphylococcus aureus [1] and 31 mm in the assay with Bacillus anthracis [7].

As to `CSSc1ccc(NC(C)=O)cc1`, the zone of inhibition at 20 µg/disc with Staphylococcus aureus [1] was determined as 20 mm.

Regarding `CSc1ccc([N+](=O)[O-])cc1`, the result in the assay with Staphylococcus aureus [3] was inactive.

For `CC1(C)S[C@@H]2[C@H](NC(=O)Cc3ccccc3)C(=O)N2[C@H]1C(=O)O` [PENICILLIN G], the MIC is 64 µg/mL (≈ 191 µM) with Staphylococcus aureus [2] and 0.03 µg/mL (≈ 0.0897 µM) with Staphylococcus aureus [3]. For the same molecule, in the assay on Staphylococcus aureus [1], the zone of inhibition at 20 µg/disc was 33 mm.

For `CSSc1ccc(C)c(C)c1`, the zone of inhibition at 20 µg/disc in the assay on Staphylococcus aureus [1] is 10 mm.

For the molecule `CSSc1cccc([N+](=O)[O-])c1`, the MIC with Staphylococcus aureus [2] is 64 µg/mL (≈ 318 µM); in the assay with Staphylococcus aureus [3], 16 µg/mL (≈ 79.5 µM); in the assay with Bacillus anthracis [4], 8 µg/mL (≈ 39.7 µM). Also, the zone of inhibition at 20 µg/disc amounted to 36 mm in the assay on Staphylococcus aureus [1] and 43 mm in the assay on Bacillus anthracis [7].

As to `CCC(C)SN1C(=O)[C@H](OC)[C@@H]1c1ccccc1Cl` (some centres not stated), in the assay on Escherichia coli [9], the inhibition is 30%.

For `O=C(O)c1cc([N+](=O)[O-])ccc1SSc1ccc([N+](=O)[O-])cc1C(=O)O`, the result in the assay with Staphylococcus aureus [3] was inactive.

For `CCOc1cccc(SSC)c1`, the zone of inhibition at 20 µg/disc in the assay on Staphylococcus aureus [1] was 9 mm.

On to `CSSc1ccc([N+](=O)[O-])cc1`, for which the MIC in the assay with Staphylococcus aureus [2] was found to be 32 µg/mL (≈ 159 µM); against Escherichia coli [5], 16 µg/mL (≈ 79.5 µM); against Staphylococcus aureus [3] it was 16 µg/mL (≈ 79.5 µM); against Bacillus anthracis [4], 1 µg/mL (≈ 4.97 µM). Besides, the inhibition with Escherichia coli [6] was 94%. Moreover, the zone of inhibition at 20 µg/disc with Staphylococcus aureus [1] is 35 mm.

`CSSCc1ccc([N+](=O)[O-])cc1`: the result in the assay with Staphylococcus aureus [3] was Active. This molecule registered a minimal inhibitory concentration (MIC) in the assay with Bacillus anthracis [4] of 32 µg/mL (≈ 149 µM).

Turning to `CCC(C)SSc1ccccc1[N+](=O)[O-]` (configuration not stated), the MIC against Staphylococcus aureus [2], in the assay with Staphylococcus aureus [3] and against Bacillus anthracis [4] was 32 µg/mL (≈ 131 µM) each time. In addition, the results for the zone of inhibition at 20 µg/disc in the assay with Staphylococcus aureus [1] and with Bacillus anthracis [7] were 24 mm and 23 mm, respectively.
